Assay outcomes as filed in PubChem.
OX1R antag-1 = OX1R (HCRTR1) antagonists, primary screen, fluorescence, CHO/OX1R cells, Fluo-8 calcium, orexin A. inhibition, % at 5 µM. AID 434989, 2010. 330,000 tested, 0.43% active. Fluo-8 calcium fluorescence;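 active = inhibition above its plate's threshold, mean inhibition of all tested compounds on the plate plus 3 SD, cut at about 37% in these data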;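 note: 0% = orexin A challenge wells and 100% = SB-334867-A antagonist wells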
Target sequence (O43613 whole entry, looked up): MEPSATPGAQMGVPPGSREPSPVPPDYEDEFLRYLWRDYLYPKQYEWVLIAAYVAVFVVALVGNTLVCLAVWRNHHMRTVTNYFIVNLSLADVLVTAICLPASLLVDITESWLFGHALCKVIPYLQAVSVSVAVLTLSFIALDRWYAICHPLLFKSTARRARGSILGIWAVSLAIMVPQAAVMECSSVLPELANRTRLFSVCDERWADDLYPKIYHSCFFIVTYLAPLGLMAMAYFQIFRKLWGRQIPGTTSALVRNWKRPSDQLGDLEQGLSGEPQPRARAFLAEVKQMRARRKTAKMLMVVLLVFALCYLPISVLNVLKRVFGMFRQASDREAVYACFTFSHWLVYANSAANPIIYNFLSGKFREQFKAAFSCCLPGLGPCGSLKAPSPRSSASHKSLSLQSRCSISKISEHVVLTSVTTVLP
GPR7 antagonist = GPR7 receptor antagonists, primary screen, cell-based, fluorescence, single concentration | GPR7-expressing cells, fluorescence antagonist assay | inhibition, % at 4.4 µM | AID 1861, 2009 | Neuropeptides B/W receptor type 1 (Homo sapiens), P48145 | 290,000 tested, 1.1% active; in the data active = inhibition above about 16%, passing the limit was not always enough;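 note: cells stimulated with the agonist NPW; 0% = agonist with vehicle and 100% = vehicle without agonist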
TAAR1 antagonist = human TAAR1 antagonists, primary screen, Fluo-8 calcium fluorescence, CHO RD-HGA16 cells. antagonist. Trace amine-associated receptor 1 (Homo sapiens), Q96RJ0. AID 624466, 2012. inhibition, % at 3 µM. 360,000 tested, 1.5% active;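 active = inhibition above a per-plate cutoff, the mean inhibition of test compounds on that plate plus 3 SD, cut at about 49% in these data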;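 note: 0% = DMSO plus EC80 beta-PEA response and 100% = DMSO alone without agonist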
Target sequence (Q96RJ0 whole entry, looked up): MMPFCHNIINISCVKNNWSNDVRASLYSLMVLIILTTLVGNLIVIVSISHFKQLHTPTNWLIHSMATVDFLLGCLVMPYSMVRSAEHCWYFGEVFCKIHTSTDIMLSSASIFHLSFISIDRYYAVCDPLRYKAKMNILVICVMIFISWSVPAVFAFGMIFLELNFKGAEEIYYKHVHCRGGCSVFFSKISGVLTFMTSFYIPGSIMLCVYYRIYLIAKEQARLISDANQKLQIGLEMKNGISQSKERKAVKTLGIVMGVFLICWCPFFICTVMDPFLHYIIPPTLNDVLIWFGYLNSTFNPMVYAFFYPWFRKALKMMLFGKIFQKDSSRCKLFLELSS
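Test system – hTAAR1-expressing CHO RD-HGA16 cells, Gα16-coupled · Also added – β-PEA at EC80 concentration, post-compound challenge · Compound – 3 µM, single point · Incubation – dye loading 75 min at 37 °C, then 30 min room temperature · Measured by – Fluo-8 intracellular calcium dye fluorescence, real-time kinetic reads · Benchmarks – vehicle and agonist controls · Replicates – singlicate, one well per test compound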
TAAR1 ag = human TAAR1 agonists, primary screen, Fluo-8 calcium fluorescence, CHO RD-HGA16 cells. Trace amine-associated receptor 1 (Homo sapiens), Q96RJ0. vehicle wells 0%, saturating PEA agonist 100%. activation, % at 3 µM. 360,000 tested, 0.99% active. AID 624467, 2012;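 active = activation above the mean activation of all test compounds in the run plus 3 SD, cut at about 38% in these data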
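Test system: RD-HGA16 (CHO) cells co-expressing Gα16 and hTAAR1 | Doses: Single dose, 3 µM | Schedule: 17-24 h seeding, 75 min 37 °C dye, 30 min RT | Evaluation: % activation from peak over basal fluorescence ratio, DMSO-to-PEA scaled | Technique: Kinetic Fluo-8 calcium fluorescence | Benchmarks: Low control DMSO, high control PEA (EC100)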
CHO parental Ca = ATP-evoked calcium signal inhibitors, parental CHO, primary screen, counter-screen for OX1R antagonist project, cell-based, fluorescence, Fluo-8 calcium dye; parental CHO-K1, ATP-induced calcium, Fluo-8 fluorescence; inhibition, % at 5.6 µM; 330,000 tested, 0.63% active; AID 463079, 2010;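 active = inhibition above that plate's mean sample inhibition plus 3 SD, cut at about 26% in these data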;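 note: 0% = ATP-challenged DMSO wells and 100% = DMSO wells without ATP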
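Test system: parental CHO cells; detection: calcium-sensitive Fluo-8 fluorescence; evaluation: percent inhibition of calcium signal; also added: ATP as calcium-mobilizing challenge; repeats: one well per compound; control set: ATP-challenged DMSO wells low, unchallenged DMSO wells high; compound: single nominal dose of 5.6 µM per compound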
OX1R antag-2 = antagonists of human orexin 1 receptor (OX1R). OX1R-expressing cells, FRET antagonist read-out. 330,000 tested, 1.8% active. Orexin/Hypocretin receptor type 1 (Homo sapiens), O43613. inhibition, % at 6.6 µM; in the data active = inhibition mostly above about 38%, no sharp cut-off; inactive = mostly below about 40%;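 note: 0% = agonist challenge alone and 100% = reference antagonist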
OX1R Ca confirm = OX1R (HCRTR1) antagonists, confirmation, fluorescence, CHO/OX1R cells, Fluo-8 calcium, orexin A; 1,100 tested, 38% active; inhibition, % at 5 µM; AID 492963, 2010; shares compounds with OX1R antag-1; orexin A calcium Fluo-8 fluorescence; in the data active = inhibition above about 29%;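 note: 0% = agonist challenge alone and 100% = reference antagonist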
CHO Ca triplic = ATP-evoked calcium inhibition in parental CHO, counter-screen for OX1R antagonist project, cell-based, fluorescence, CHO-K1, triplicate. shares compounds with OX1R antag-1. ATP-induced calcium, Fluo-8 fluorescence. inhibition, % at 5.6 µM. 1,100 tested, 9.3% active;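 active = inhibition above a per-plate limit, the mean inhibition of that plate's test compounds plus 3 SD, cut at about 25% in these data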;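 note: 0% = ATP challenge with DMSO and 100% = DMSO without ATP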
Starred values were filed as active, the others as inactive; nt = no result shown. Only some compounds are listed: those with a hit (about 4.6% of all), similar ones and a draw of the others.

SMILES | OX1R antag-1 | GPR7 antagonist | TAAR1 antagonist | TAAR1 ag | CHO parental Ca | OX1R antag-2 | OX1R Ca confirm | CHO Ca triplic
Nc1nc(SCC(=O)Nc2ccc(OC(F)(F)F)cc2)[nH]c(=O)c1NC(=O)c1ccc(Br)o1 | -1 | -3 | -28 | 3 | 6 | 22 | nt | nt
CC(C)[C@H](NC(=O)c1ccccc1F)C(=O)OCC(=O)NC1CC1 | 1 | nt | -3 | 0 | -3 | 6 | nt | nt
CCC(Oc1ccccc1)C(=O)OCC(=O)Nc1sccc1C(N)=O (stereo not drawn) | 44* | nt | 23 | 11 | 0 | 13 | 17 | 18
CC(=O)NC(C)C(=O)OCC(=O)Nc1ccc(Br)cc1 (stereo not drawn) | 36 | 10 | -6 | 19 | 1 | 11 | 2 | 4
Cc1ccc(S(=O)(=O)N(C)CC(=O)Oc2ccc(-c3nnco3)cc2)cc1 | -14 | nt | -17 | -1 | 1 | 8 | nt | nt
CCOC(=O)N1CCN(S(=O)(=O)c2c[nH]c(C(=O)OC)c2)CC1 | -6 | 1 | -8 | 1 | -2 | 9 | nt | nt
CC(OC(=O)c1cc(Br)ccc1O)C(=O)NC1(C#N)CCCCC1 (stereo not drawn) | -6 | nt | 9 | 13 | -7 | 7 | nt | nt
C[C@H](CO)N1C[C@H](C)[C@@H](CN(C)C(=O)Nc2ccc(C(F)(F)F)cc2)Oc2ccc(NC(=O)C3CCCCC3)cc2C1=O | -19 | nt | -6 | 1 | -20 | 3 | nt | nt
CN1CCN(C2=C(Cl)C(=O)c3ccccc3C2=O)CC1 | nt | nt | 18 | 4 | nt | nt | nt | nt
CSC1=N/C(=C\c2ccccc2Cl)C(=O)N1N(C)C | -19 | -11 | -19 | -1 | -19 | 7 | nt | nt
N/C(=N\OC(=O)c1ccc2ccccc2c1)c1cccc([N+](=O)[O-])c1 | -6 | 3 | 7 | 1 | -4 | 3 | nt | nt
Cc1ccccc1OCc1nc2ccccc2c(=O)n1/N=C/c1cccc([N+](=O)[O-])c1 | 2 | -7 | 15 | 1 | -7 | 12 | nt | nt
CC1=CC(C)(C)N(S(=O)(=O)c2ccc(C)cc2)c2ccc(C)cc21 | 40 | 14 | 14 | 6 | 0 | 23 | -4 | 56*
CCCCOCCCNC(=O)C[C@@H]1C[C@@]2(C(=O)OCC)CCC=C2N(Cc2ccc3c(c2)OCO3)C1=O | nt | nt | -17 | 2 | nt | nt | nt | nt
CN(C)c1nc(OCCNC(=O)Nc2ccccc2)nc(N2CCOCC2)n1 | nt | -16 | 0 | 3 | nt | nt | nt | nt
C(=C\c1ccccc1)/CN1CCN(c2ncnc3c2oc2ccccc23)CC1 | 48* | -10 | 19 | 7 | 16 | 29 | 21 | 57*
O=C(CN(C(=O)Cn1nnc(-c2ccc(F)cc2)n1)c1ccc(F)cc1)NC1CCCC1 | -27 | -8 | -28 | -1 | -30 | 15 | nt | nt
COc1cccc(CNCc2ccc(OC)cc2OC)c1 | -20 | -7 | -25 | 4 | -17 | 6 | nt | nt
Cn1cc(C(=O)c2cccc(Cl)c2)cc1C#N | -18 | 7 | 9 | 3 | 0 | 30 | nt | nt
O=C(N/N=C/c1cn(-c2ccccc2)nc1-c1cc2ccccc2o1)c1ccncc1 | -13 | 11 | 48 | 7 | -28 | 10 | nt | nt
CCCc1nc2cc(C)c(Br)c(C)n2c1Cc1ccccc1OC | nt | nt | -7 | 2 | nt | nt | nt | nt
C[C@@H]1CN([C@@H](C)CO)C(=O)CCCn2nncc2CO[C@H]1CN(C)C(=O)Cc1ccccc1 | nt | nt | 1 | 0 | nt | nt | nt | nt
Cc1ccc(NC(=O)Cn2nc(C(=O)O)c3ccccc3c2=O)cc1S(=O)(=O)N1CCCCC1 | 41* | nt | 26 | 6 | 4 | 14 | 12 | 0
O=C(C1CCC(=O)N1Cc1cccs1)N1CCOCC1 (stereo not drawn) | -7 | -10 | 18 | 6 | -9 | 5 | nt | nt
Cc1nc2ccc(NS(=O)(=O)c3c(F)cc(F)cc3Br)cc2s1 | 38 | nt | 15 | 4 | -2 | 13 | 15 | 16
SMILES | OX1R antag-1 | GPR7 antagonist | TAAR1 antagonist | TAAR1 ag | CHO parental Ca | OX1R antag-2 | OX1R Ca confirm | CHO Ca triplic
O=c1[nH]c(CSc2ncnc3sccc23)nc2ccccc12 | -23 | -8 | 5 | -1 | -18 | 13 | nt | nt
Cc1c(O)nc2ccccn2c1=O | 6 | -4 | 11 | 1 | -1 | 3 | nt | nt
CCOC(=O)c1cc(-c2ccccc2)n(CCC(=O)O)c1C | -10 | -2 | 2 | 9 | -9 | 2 | nt | nt
CCOC(=O)C1=C(C)C(c2ccccc2)NC(=S)N1 (stereo not drawn) | -8 | 3 | -3 | 3 | -13 | 6 | nt | nt
CCCn1c(O)c(N=NC(=O)c2ccco2)c2ccccc21 | -43 | -7 | 7 | 8 | -27 | 36 | nt | nt
COC(=O)C1=C(C)N(Cc2ccccc2)C(=NCc2cccc(Cl)c2)N[C@H]1c1cccc(F)c1 | 61* | nt | nt | nt | 21 | 11 | 51* | 9
CCN(CC)c1ccc(/C=c2/sc3nnc(-c4ccccc4C)n3c2=O)cc1 | 32 | 5 | 13 | 17 | 15 | 24 | 44* | 40*
O=C(Nc1ccc([N+](=O)[O-])cc1)Nc1ccc2c(c1)OCCO2 | 28 | 16 | 13 | 21 | 18 | 42 | 23 | 19
Cc1csc2c(N3CCN(C(=S)Nc4ccc(C(F)(F)F)cc4)CC3)ncnc12 | 37 | -1 | 38 | 47* | 10 | 25 | 22 | 64*
CCOC(=O)C1CCN(C(=O)CSCc2nc(-c3ccc(OCC)cc3)oc2C)CC1 | 29 | -8 | 25 | 7 | 17 | 42 | -2 | 16
